From ChEMBL document CHEMBL1134325, “Diaminoindanes as microsomal triglyceride transfer protein inhibitors” (J Med Chem, 2001)

Assays:
Rattus norvegicus [1] = experiment: Inhibition of plasma triglycerides in normolipidemic rats after 24 h of 10 mg/kg oral dosing; assay type: functional
Procedure, shortened: (§1)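 Overnight-fasted normolipidemic rats received a single oral dose in cornstarch vehicle. Blood was drawn at 2, 6 and 24 h post-dose and assayed for triglycerides and total cholesterol, with free access to food after the 6 h sample. Value is mean percent inhibition versus a separate vehicle-treated group, unpaired t test p < 0.05, NS = no significant change, N = 6.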

Rattus norvegicus [2] = experiment: Inhibition of total cholesterol in normolipidemic rats after 6 hr of 50 mg/kg oral dosing; assay type: functional; procedure, shortened: as §1
Canis familiaris [3] = experiment: Inhibition of plasma total triglycerides in the normolipidemic dogs after day 2 of oral administration of 10 mg/kg/ day.; assay type: functional, Canis lupus familiaris
Procedure, shortened: (§2)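 Normolipidemic dogs dosed once daily for 4 days by oral gavage, compound suspended in cornstarch vehicle. Plasma sampled 24 h after dosing on days 0, 2, 3 and 4, assayed for triglycerides and total cholesterol (mg/dL). Mean percent inhibition versus day-0 level is given for treated dogs; n = 6 per group; significance by one-way ANOVA, p < 0.05.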

Rattus norvegicus [4] = experiment: Inhibition of total cholesterol in normolipidemic rats after 24 hr of 10 mg/kg oral dosing; assay type: functional; procedure, shortened: as §1
Canis familiaris [5] = experiment: Inhibition of plasma total triglycerides in the normolipidemic dogs after day 0 of oral administration of 2.5 mg/kg/ day.; assay type: functional, Canis lupus familiaris; procedure, shortened: as §2
Rattus norvegicus [6] = experiment: Inhibition of plasma triglycerides in normolipidemic rats after 6 hr of 10 mg/kg oral dosing; no significant change; assay type: functional, organism-based; set-up: dose 10 mg/kg; procedure, shortened: as §1
Canis familiaris [7] = experiment: Inhibition of plasma total cholesterol in the normolipidemic dogs after day 3 of oral administration of 10 mg/kg/ day.; assay type: functional, Canis lupus familiaris; procedure, shortened: as §2
Canis familiaris [8] = experiment: Inhibition of plasma total triglycerides in the normolipidemic dogs after day 4 of oral administration of 1 mg/kg/ day; assay type: functional, Canis lupus familiaris
Canis familiaris [9] = experiment: Inhibition of plasma total triglycerides in the normolipidemic dogs after day 4 of oral administration of 10 mg/kg/ day; assay type: functional, Canis lupus familiaris
Canis familiaris [10] = experiment: Inhibition of plasma total cholesterol in the normolipidemic dogs after day 0 of oral administration of 2.5 mg/kg/ day.; assay type: functional, Canis lupus familiaris; procedure, shortened: as §2
Rattus norvegicus [11] = experiment: Inhibition of plasma triglycerides in normolipidemic rats after 2 hr of 50 mg/kg oral dosing; assay type: functional; procedure, shortened: as §1
Rattus norvegicus [12] = experiment: Inhibition of plasma triglycerides in normolipidemic rats after 24 hr of 50 mg/kg oral dosing; assay type: functional; procedure, shortened: as §1
Canis familiaris [13] = experiment: Inhibition of plasma total triglycerides in the normolipidemic dogs after day 3 of oral administration of 5 mg/kg/ day.; assay type: functional, Canis lupus familiaris
Canis familiaris [14] = experiment: Inhibition of plasma total cholesterol in the normolipidemic dogs after day 3 of oral administration of 1 mg/kg/ day.; assay type: functional, Canis lupus familiaris; procedure, shortened: as §2
Canis familiaris [15] = experiment: Inhibition of plasma total cholesterol in the normolipidemic dogs after day 2 of oral administration of 10 mg/kg/ day.; assay type: functional, Canis lupus familiaris; procedure, shortened: as §2
Rattus norvegicus [16] = experiment: Inhibition of total cholesterol in normolipidemic rats after 2 hr of 50 mg/kg oral dosing; assay type: functional; procedure, shortened: as §1
Canis familiaris [17] = experiment: Inhibition of plasma total cholesterol in the normolipidemic dogs after day 0 of oral administration of 1 mg/kg/ day.; assay type: functional, Canis lupus familiaris; procedure, shortened: as §2
Rattus norvegicus [18] = experiment: Inhibition of total cholesterol in normolipidemic rats after 6 hr of 10 mg/kg oral dosing; assay type: functional; procedure, shortened: as §1
Canis familiaris [19] = experiment: Inhibition of plasma total triglycerides in the normolipidemic dogs after day 2 of oral administration of 5 mg/kg/ day.; assay type: functional, Canis lupus familiaris; procedure, shortened: as §2
Canis familiaris [20] = experiment: Inhibition of plasma total cholesterol in the normolipidemic dogs after day 2 of oral administration of 2.5 mg/kg/ day.; assay type: functional, Canis lupus familiaris; procedure, shortened: as §2
Canis familiaris [21] = experiment: Inhibition of plasma total triglycerides in the normolipidemic dogs after day 3 of oral administration of 1 mg/kg/ day.; assay type: functional, Canis lupus familiaris; procedure, shortened: as §2
Canis familiaris [22] = experiment: Inhibition of plasma total cholesterol in the normolipidemic dogs after day 0 of oral administration of 10 mg/kg/ day.; assay type: functional, Canis lupus familiaris; procedure, shortened: as §2
Rattus norvegicus [23] = experiment: Inhibition of total cholesterol in normolipidemic rats after 2 hr of 10 mg/kg oral dosing; assay type: functional; procedure, shortened: as §1
Canis familiaris [24] = experiment: Inhibition of plasma total triglycerides in the normolipidemic dogs after day 0 of oral administration of 1 mg/kg/ day.; assay type: functional, Canis lupus familiaris; procedure, shortened: as §2
Canis familiaris [25] = experiment: Inhibition of plasma total cholesterol in the normolipidemic dogs after day 4 of oral administration of 2.5 mg/kg/ day; assay type: functional, Canis lupus familiaris; procedure, shortened: as §2
Canis familiaris [26] = experiment: Inhibition of plasma total cholesterol in the normolipidemic dogs after day 4 of oral administration of 5 mg/kg/ day; assay type: functional, Canis lupus familiaris; procedure, shortened: as §2
Canis familiaris [27] = experiment: Inhibition of plasma total cholesterol in the normolipidemic dogs after day 3 of oral administration of 2.5 mg/kg/ day.; assay type: functional, Canis lupus familiaris; procedure, shortened: as §2
Canis familiaris [28] = experiment: Inhibition of plasma total triglycerides in the normolipidemic dogs after day 4 of oral administration of 5 mg/kg/ day; assay type: functional, Canis lupus familiaris
Canis familiaris [29] = experiment: Inhibition of plasma total triglycerides in the normolipidemic dogs after day 3 of oral administration of 10 mg/kg/ day.; assay type: functional, Canis lupus familiaris
Canis familiaris [30] = experiment: Inhibition of plasma total cholesterol in the normolipidemic dogs after day 4 of oral administration of 1 mg/kg/ day; assay type: functional, Canis lupus familiaris; procedure, shortened: as §2
Canis familiaris [31] = experiment: Inhibition of plasma total triglycerides in the normolipidemic dogs after day 2 of oral administration of 2.5 mg/kg/ day.; assay type: functional, Canis lupus familiaris; procedure, shortened: as §2
Canis familiaris [32] = experiment: Inhibition of plasma total cholesterol in the normolipidemic dogs after day 4 of oral administration of 10 mg/kg/ day.; assay type: functional, Canis lupus familiaris; procedure, shortened: as §2
Canis familiaris [33] = experiment: Inhibition of plasma total cholesterol in the normolipidemic dogs after day 2 of oral administration of 5 mg/kg/ day.; assay type: functional, Canis lupus familiaris; procedure, shortened: as §2
[34] = molecular target: T1, Microsomal triglyceride transfer protein large subunit (Homo sapiens, UniProt P55157); experiment: In vitro inhibitory activity against MTP using MTP transfer assay
T1 sequence (P55157 whole entry): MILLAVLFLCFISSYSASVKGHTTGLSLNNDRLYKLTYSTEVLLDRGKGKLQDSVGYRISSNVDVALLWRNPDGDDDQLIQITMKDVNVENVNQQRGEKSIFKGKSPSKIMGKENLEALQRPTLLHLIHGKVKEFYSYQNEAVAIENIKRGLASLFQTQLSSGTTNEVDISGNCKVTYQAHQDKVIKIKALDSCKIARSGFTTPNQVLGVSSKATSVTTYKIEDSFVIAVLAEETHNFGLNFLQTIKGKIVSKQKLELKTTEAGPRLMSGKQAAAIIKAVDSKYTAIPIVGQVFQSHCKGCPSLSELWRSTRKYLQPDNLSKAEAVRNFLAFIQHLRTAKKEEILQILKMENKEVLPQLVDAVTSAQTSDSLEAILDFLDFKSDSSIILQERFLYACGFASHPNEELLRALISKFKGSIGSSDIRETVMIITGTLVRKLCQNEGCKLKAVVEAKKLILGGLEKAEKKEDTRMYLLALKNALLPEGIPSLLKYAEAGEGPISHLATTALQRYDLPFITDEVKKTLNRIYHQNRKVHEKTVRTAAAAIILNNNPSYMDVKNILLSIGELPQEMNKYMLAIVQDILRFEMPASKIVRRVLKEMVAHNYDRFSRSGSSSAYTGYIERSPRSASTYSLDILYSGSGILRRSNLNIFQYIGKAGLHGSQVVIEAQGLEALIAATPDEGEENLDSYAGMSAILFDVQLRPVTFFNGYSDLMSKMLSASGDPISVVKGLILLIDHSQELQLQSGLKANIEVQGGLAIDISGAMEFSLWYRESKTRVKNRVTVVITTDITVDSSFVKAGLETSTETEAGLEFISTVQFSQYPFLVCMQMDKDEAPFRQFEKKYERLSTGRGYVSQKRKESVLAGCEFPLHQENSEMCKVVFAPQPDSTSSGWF

Rattus norvegicus [35] = experiment: Inhibition of plasma triglycerides in normolipidemic rats after 2 hr of 10 mg/kg oral dosing; assay type: functional; procedure, shortened: as §1
Rattus norvegicus [36] = experiment: Inhibition of plasma triglycerides in normolipidemic rats after 6 hr of 50 mg/kg oral dosing; assay type: functional; procedure, shortened: as §1
Canis familiaris [37] = experiment: Inhibition of plasma total triglycerides in the normolipidemic dogs after day 2 of oral administration of 1 mg/kg/ day.; assay type: functional, Canis lupus familiaris; procedure, shortened: as §2
Canis familiaris [38] = experiment: Inhibition of plasma total triglycerides in the normolipidemic dogs after day 0 of oral administration of 5 mg/kg/ day.; assay type: functional, Canis lupus familiaris; procedure, shortened: as §2
Canis familiaris [39] = experiment: Inhibition of plasma total triglycerides in the normolipidemic dogs after day 3 of oral administration of 2.5 mg/kg/ day.; assay type: functional, Canis lupus familiaris
Rattus norvegicus [40] = experiment: Inhibition of total cholesterol in normolipidemic rats after 24 hr of 50 mg/kg oral dosing; assay type: functional; procedure, shortened: as §1
Canis familiaris [41] = experiment: Inhibition of plasma total cholesterol in the normolipidemic dogs after day 2 of oral administration of 1 mg/kg/ day.; assay type: functional, Canis lupus familiaris; procedure, shortened: as §2
Canis familiaris [42] = experiment: Inhibition of plasma total cholesterol in the normolipidemic dogs after day 0 of oral administration of 5 mg/kg/ day.; assay type: functional, Canis lupus familiaris; procedure, shortened: as §2
Canis familiaris [43] = experiment: Inhibition of plasma total triglycerides in the normolipidemic dogs after day 4 of oral administration of 2.5 mg/kg/ day; assay type: functional, Canis lupus familiaris
Canis familiaris [44] = experiment: Inhibition of plasma total cholesterol in the normolipidemic dogs after day 3 of oral administration of 5 mg/kg/ day.; assay type: functional, Canis lupus familiaris; procedure, shortened: as §2
Canis familiaris [45] = experiment: Inhibition of plasma total triglycerides in the normolipidemic dogs after day 0 of oral administration of 10 mg/kg/ day.; assay type: functional, Canis lupus familiaris; procedure, shortened: as §2
[46] = molecular target: Apolipoprotein B-100 (Homo sapiens) (UniProt P04114); experiment: Inhibition of apolipoprotein B (apoB) secreted by human hepatoma cells (Hep G2) at 100 nM
Chain of Apolipoprotein B-100 (Homo sapiens) (P04114 whole entry): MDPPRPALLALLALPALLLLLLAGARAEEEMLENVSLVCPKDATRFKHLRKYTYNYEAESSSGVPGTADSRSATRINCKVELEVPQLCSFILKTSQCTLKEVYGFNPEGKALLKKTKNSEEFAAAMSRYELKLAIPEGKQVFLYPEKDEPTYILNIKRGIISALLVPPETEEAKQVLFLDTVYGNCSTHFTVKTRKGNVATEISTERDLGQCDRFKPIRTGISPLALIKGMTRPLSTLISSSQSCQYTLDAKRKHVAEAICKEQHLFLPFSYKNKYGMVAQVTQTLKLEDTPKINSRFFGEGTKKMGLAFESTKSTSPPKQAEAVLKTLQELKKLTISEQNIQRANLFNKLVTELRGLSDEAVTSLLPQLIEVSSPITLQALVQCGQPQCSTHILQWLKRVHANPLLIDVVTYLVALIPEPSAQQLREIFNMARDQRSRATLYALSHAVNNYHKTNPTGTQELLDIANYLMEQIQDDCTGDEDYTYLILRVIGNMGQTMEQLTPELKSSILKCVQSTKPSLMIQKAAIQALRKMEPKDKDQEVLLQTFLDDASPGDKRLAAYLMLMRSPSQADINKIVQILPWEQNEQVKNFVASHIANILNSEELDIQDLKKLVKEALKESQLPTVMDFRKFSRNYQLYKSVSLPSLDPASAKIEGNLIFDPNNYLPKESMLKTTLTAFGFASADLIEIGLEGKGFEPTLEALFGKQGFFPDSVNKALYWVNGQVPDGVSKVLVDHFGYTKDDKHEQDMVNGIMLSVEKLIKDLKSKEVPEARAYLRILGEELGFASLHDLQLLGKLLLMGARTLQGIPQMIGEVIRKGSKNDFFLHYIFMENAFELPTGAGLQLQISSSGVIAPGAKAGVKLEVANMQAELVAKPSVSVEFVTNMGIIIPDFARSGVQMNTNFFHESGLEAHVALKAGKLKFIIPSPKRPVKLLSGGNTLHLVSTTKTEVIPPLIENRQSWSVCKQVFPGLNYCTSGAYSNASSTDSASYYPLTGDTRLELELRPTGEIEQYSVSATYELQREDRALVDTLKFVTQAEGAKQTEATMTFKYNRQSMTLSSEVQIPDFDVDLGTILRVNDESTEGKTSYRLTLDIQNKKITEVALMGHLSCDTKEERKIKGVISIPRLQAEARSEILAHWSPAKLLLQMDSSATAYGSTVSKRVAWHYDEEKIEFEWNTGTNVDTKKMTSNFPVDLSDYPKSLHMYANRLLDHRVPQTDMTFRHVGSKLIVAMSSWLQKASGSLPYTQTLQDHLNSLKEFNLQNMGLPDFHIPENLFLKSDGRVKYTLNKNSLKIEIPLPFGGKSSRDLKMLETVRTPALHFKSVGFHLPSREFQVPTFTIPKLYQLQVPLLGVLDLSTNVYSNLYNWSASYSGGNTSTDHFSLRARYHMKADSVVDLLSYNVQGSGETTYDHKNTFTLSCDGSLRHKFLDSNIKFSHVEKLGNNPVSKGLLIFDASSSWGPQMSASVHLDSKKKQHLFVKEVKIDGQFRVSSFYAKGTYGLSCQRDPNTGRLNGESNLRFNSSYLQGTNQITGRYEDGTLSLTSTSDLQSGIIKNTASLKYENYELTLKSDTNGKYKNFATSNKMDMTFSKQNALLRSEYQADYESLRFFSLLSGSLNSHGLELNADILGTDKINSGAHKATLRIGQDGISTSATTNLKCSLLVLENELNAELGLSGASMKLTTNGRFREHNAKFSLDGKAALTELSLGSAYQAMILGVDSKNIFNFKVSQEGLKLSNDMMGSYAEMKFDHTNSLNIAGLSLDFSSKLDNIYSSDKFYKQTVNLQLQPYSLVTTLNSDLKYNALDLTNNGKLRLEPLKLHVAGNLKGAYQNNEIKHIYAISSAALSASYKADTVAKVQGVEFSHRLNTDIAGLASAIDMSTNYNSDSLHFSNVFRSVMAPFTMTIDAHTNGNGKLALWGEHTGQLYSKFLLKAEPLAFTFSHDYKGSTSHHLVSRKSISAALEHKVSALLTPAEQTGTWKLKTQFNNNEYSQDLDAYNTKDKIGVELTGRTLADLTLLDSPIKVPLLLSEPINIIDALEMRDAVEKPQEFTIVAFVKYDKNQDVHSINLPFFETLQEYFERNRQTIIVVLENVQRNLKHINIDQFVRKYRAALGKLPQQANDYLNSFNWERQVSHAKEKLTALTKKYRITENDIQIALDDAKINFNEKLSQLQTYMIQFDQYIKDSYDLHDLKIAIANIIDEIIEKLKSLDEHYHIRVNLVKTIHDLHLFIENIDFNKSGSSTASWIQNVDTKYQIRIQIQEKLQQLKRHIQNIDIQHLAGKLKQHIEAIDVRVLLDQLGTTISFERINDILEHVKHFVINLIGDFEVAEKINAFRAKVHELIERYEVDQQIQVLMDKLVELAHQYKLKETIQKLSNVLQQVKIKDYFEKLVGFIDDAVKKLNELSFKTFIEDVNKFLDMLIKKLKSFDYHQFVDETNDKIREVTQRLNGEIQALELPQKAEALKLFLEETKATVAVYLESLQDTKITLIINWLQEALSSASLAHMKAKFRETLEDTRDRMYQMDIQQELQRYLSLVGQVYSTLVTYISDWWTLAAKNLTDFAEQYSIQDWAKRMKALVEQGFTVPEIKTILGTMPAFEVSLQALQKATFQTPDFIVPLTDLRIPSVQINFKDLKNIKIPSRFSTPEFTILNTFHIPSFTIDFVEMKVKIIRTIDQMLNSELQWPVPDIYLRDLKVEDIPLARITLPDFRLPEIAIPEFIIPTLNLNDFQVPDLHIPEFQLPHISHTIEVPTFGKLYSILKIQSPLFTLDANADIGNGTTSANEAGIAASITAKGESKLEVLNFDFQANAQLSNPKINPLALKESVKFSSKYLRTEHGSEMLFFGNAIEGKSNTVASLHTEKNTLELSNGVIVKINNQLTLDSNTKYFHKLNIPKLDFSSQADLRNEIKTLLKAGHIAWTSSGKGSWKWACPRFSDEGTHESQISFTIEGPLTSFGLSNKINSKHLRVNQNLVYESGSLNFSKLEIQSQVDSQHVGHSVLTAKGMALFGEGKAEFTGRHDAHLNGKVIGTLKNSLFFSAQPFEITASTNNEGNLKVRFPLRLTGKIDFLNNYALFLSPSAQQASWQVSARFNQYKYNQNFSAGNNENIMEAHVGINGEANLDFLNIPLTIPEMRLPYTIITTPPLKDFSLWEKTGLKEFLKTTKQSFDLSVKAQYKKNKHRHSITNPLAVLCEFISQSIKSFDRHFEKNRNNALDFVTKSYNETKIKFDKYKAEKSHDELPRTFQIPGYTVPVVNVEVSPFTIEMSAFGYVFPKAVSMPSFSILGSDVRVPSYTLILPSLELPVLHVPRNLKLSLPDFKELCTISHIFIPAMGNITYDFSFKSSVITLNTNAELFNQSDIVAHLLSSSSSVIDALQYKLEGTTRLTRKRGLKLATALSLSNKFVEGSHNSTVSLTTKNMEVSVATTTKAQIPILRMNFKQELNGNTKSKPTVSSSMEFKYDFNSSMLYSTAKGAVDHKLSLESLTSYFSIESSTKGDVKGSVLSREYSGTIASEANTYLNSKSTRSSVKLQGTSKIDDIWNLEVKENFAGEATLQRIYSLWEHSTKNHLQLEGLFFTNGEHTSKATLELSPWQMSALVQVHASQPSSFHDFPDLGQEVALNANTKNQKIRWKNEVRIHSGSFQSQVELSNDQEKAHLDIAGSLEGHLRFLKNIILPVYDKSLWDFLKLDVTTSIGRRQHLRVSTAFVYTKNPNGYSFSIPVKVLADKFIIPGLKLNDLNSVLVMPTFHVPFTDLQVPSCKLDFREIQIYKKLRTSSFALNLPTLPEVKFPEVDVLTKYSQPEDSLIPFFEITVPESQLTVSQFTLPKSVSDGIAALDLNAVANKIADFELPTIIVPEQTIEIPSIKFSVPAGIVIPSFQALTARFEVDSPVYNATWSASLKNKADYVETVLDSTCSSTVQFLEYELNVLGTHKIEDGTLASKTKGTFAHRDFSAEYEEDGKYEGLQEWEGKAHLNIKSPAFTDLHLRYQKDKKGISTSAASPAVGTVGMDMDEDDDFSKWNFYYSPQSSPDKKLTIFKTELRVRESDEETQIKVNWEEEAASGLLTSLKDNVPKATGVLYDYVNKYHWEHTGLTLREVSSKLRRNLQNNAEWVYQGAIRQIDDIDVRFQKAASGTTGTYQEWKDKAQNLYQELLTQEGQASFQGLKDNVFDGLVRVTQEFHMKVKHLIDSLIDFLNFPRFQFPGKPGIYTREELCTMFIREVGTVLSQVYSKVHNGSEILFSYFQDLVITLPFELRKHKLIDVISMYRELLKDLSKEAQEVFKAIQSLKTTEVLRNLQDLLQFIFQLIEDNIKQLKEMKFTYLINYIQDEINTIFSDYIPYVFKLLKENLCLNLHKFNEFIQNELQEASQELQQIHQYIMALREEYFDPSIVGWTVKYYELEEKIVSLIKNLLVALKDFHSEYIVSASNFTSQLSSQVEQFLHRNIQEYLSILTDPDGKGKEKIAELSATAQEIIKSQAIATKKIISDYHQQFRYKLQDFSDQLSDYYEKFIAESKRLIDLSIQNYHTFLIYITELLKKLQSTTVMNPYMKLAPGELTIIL

COC(=O)N1CCN([C@H]2Cc3ccc(NC(=O)c4cccc(C)c4-c4ccc(C(F)(F)F)cc4)cc3C2)CC1
Reduction (Rattus norvegicus [1]): 29% | Reduction (Rattus norvegicus [2]): 50% | Lipid level (Canis familiaris [3]): 24 mg/dL | Reduction (Rattus norvegicus [4]): 15% | Lipid level (Canis familiaris [5]): 58 mg/dL | NS (Rattus norvegicus [6]): no significant change | Lipid level (Canis familiaris [7]): 50 mg/dL | Lipid level (Canis familiaris [8]): 28 mg/dL | Lipid level (Canis familiaris [9]): 19 mg/dL | Lipid level (Canis familiaris [10]): 109 mg/dL | Reduction (Rattus norvegicus [11]): 80% | Reduction (Rattus norvegicus [12]): 44% | Lipid level (Canis familiaris [13]): 17 mg/dL | Lipid level (Canis familiaris [14]): 83 mg/dL | Lipid level (Canis familiaris [15]): 79 mg/dL | Reduction (Rattus norvegicus [16]): 35% | Lipid level (Canis familiaris [17]): 120 mg/dL | Reduction (Rattus norvegicus [18]): 29% | Lipid level (Canis familiaris [19]): 20 mg/dL | Lipid level (Canis familiaris [20]): 67 mg/dL | Lipid level (Canis familiaris [21]): 26 mg/dL | Lipid level (Canis familiaris [22]): 143 mg/dL | Reduction (Rattus norvegicus [23]): 40% | Lipid level (Canis familiaris [24]): 38 mg/dL | Lipid level (Canis familiaris [25]): <42 mg/dL | Lipid level (Canis familiaris [26]): 38 mg/dL | Lipid level (Canis familiaris [27]): 53 mg/dL | Lipid level (Canis familiaris [28]): 14 mg/dL | Lipid level (Canis familiaris [29]): 18 mg/dL | Lipid level (Canis familiaris [30]): <73 mg/dL | Lipid level (Canis familiaris [31]): 28 mg/dL | Lipid level (Canis familiaris [32]): <31 mg/dL | Lipid level (Canis familiaris [33]): 79 mg/dL | IC50 [34]: 40 nM | Reduction (Rattus norvegicus [35]): 70% | Reduction (Rattus norvegicus [36]): 56% | Lipid level (Canis familiaris [37]): 28 mg/dL | Lipid level (Canis familiaris [38]): 37 mg/dL | Lipid level (Canis familiaris [39]): 20 mg/dL | Reduction (Rattus norvegicus [40]): 18% | Lipid level (Canis familiaris [41]): 91 mg/dL | Lipid level (Canis familiaris [42]): 127 mg/dL | Lipid level (Canis familiaris [43]): 25 mg/dL | Lipid level (Canis familiaris [44]): <53 mg/dL | Lipid level (Canis familiaris [45]): 62 mg/dL

Cc1cccc(C(=O)Nc2ccc3c(c2)C[C@H](NCc2ccccn2)C3)c1-c1ccc(C(F)(F)F)cc1
IC50 [34]: 410 nM | inhibition [46]: 30%
